Assay results: ChEMBL document CHEMBL4334538, “Mitochondrial Impairment by Cyanine-Based Small Molecules Induces Apoptosis in Cancer Cells” (ACS Med Chem Lett, 2020)
pIC50: −log10 of the molar value. Active and inactive are the calls of the source. No cut-off for these calls is given here.

Legend:
HeLa [1] = assay: Cytotoxicity against human HeLa cells assessed as cell killing after 24 hrs by MTT assay; format: functional, cell-based
HEK293 = assay: Cytotoxicity against HEK293 cells assessed as reduction in cell viability after 24 hrs by MTT assay; format: cell-based; conditions: Homo sapiens, HEK293, 24 h
[2] = Cytotoxicity against HEK293 cells assessed as cell viability at 5 uM after 24 hrs by MTT assay relative to control; format: cell-based; conditions: human, read-out: Activity
[3] = Drug uptake in mitochondria of human HeLa cells at 150 nM incubated for 20 mins by mito-tracker green dye based laser confocal microscopic analysis; format: ADME; conditions: 0.15 µM
Method in brief: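 HeLa cells exposed to compound at 150 nM for 20 min, mitochondria then stained with MitoTracker Green; colocalization by confocal laser scanning microscopy with intensity scatter plots and z-stack maximum projections.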

HeLa [4] = assay: Induction of mitochondrial damage in human HeLa cells assessed as opening of MPTP by measuring fold increase in fluorescence intensity at 800 nM after 24 hrs by Calcein AM/CoCl2 based confocal microscopic analysis relative to control; conditions: Mitochondria
Method in brief: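 HeLa cells treated 24 h, then loaded with Calcein AM plus CoCl2; live cells imaged by confocal microscopy and green fluorescence intensity quantified against untreated control.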

HeLa [5] = assay: Induction of morphological changes in mitochondria of human HeLa cells assessed as reduction in mitochondrial area at 500 nM after 3 hrs by laser confocal microscopic analysis relative to untreated control
Method in brief: (§1)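 Mitochondrial morphology: HeLa cells given 500 nM compound for 3 h, mitochondria visualized by confocal imaging (controls stained with MitoTracker Green); fragmentation scored and average mitochondrial area quantified against control.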

HeLa [6] = assay: Decrease in Bcl-2 expression in human HeLa cells assessed as fold change in fluorescent intensity at 900 nM after 24 hrs by Alexa fluor 488/DAPI-staining based confocal microscopic analysis relative to untreated control; format: functional
Method in brief: (§2)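 Immunofluorescence: HeLa cells treated 24 h, probed with Bcl-2, Bcl-xl or Bax primary antibodies and Alexa Fluor 488 secondary, nuclei counterstained with DAPI; confocal green intensity quantified relative to control.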

HeLa [7] = assay: Decrease in Bcl-xl expression in human HeLa cells assessed as fold change in fluorescent intensity at 900 nM after 24 hrs by Alexa fluor 488/DAPI-staining based confocal microscopic analysis relative to untreated control; format: functional; method in brief: as §2
HeLa [8] = assay: Increase in Bax expression in human HeLa cells assessed as fold change in fluorescent intensity at 900 nM after 24 hrs by Alexa fluor 488/DAPI-staining based confocal microscopic analysis relative to untreated control; format: functional; method in brief: as §2
HeLa [9] = assay: Decrease in Bcl-2 expression in human HeLa cells at 900 nM after 24 hrs by Western blot analysis relative to control; format: functional
Method in brief: (§3)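 Western blot of HeLa cellular proteins after 24 h compound treatment; Bcl-2, Bcl-xl and Bax bands quantified relative to control.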

HeLa [10] = assay: Decrease in Bcl-xl expression in human HeLa cells at 900 nM after 24 hrs by Western blot analysis relative to control; format: functional; method in brief: as §3
HeLa [11] = assay: Up regulation of Bax expression in human HeLa cells at 900 nM after 24 hrs by Western blot analysis relative to control; format: functional; method in brief: as §3
HeLa [12] = assay: Induction of ROS generation in human HeLa cells assessed as fold change in fluorescent intensity at 500 to 800 nM after 24 hrs by H2DCF-DA staining-based fluorescence microscopic analysis relative to untreated control; format: functional
Method in brief: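 ROS read-out: HeLa cells treated with compound, then incubated with H2DCFDA; green fluorescence imaged by fluorescence/confocal microscopy and intensity quantified versus control.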

HeLa [13] = assay: Induction of cell cycle arrest in human HeLa cells assessed as apoptotic cells at 900 nM after 24 hrs by RNase/PI-staining based flow cytometric analysis (reference value: 1.25%); format: functional
HeLa [14] = assay: Induction of cell cycle arrest in human HeLa cells assessed as accumulation of cells at G0/G1 phase at 900 nM after 24 hrs by RNase/PI-staining based flow cytometric analysis (reference value: 47.43%); format: functional
HeLa [15] = assay: Induction of cell cycle arrest in human HeLa cells assessed as accumulation of cells at S phase at 900 nM after 24 hrs by RNase/PI-staining based flow cytometric analysis (reference value: 13.83%); format: functional
HeLa [16] = assay: Induction of cell cycle arrest in human HeLa cells assessed as accumulation of cells at G2/M phase at 900 nM after 24 hrs by RNase/PI-staining based flow cytometric analysis (reference value: 33.91%); format: functional
HeLa [17] = assay: Induction of apoptosis in human HeLa cells assessed as viable cells at 900 nM after 24 hrs by APC-AnnexinV/7-AAD staining based flow cytometric analysis (reference value: 96.4%); format: functional; conditions: read-out: Activity
Method in brief: (§4)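 After 24 h treatment, HeLa cells stained with APC-Annexin V (phosphatidylserine) and 7-AAD (nuclear DNA of necrotic cells), then sorted by flow cytometry into viable, early, late apoptotic and necrotic populations.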

HeLa [18] = assay: Induction of apoptosis in human HeLa cells assessed as early apoptotic cells at 900 nM after 24 hrs by APC-AnnexinV/7-AAD staining based flow cytometric analysis (reference value: 0.2%); format: functional; method in brief: as §4
HeLa [19] = assay: Induction of apoptosis in human HeLa cells assessed as late apoptotic cells at 900 nM after 24 hrs by APC-AnnexinV/7-AAD staining based flow cytometric analysis (reference value: 2.3%); format: functional; method in brief: as §4
HeLa [20] = assay: Induction of apoptosis in human HeLa cells assessed as necrotic cells at 900 nM after 24 hrs by APC-AnnexinV/7-AAD staining based flow cytometric analysis (reference value: 1.1%); format: functional; method in brief: as §4
HeLa [21] = assay: Induction of morphological changes in mitochondria of human HeLa cells assessed as mitochondrial fragmentation at 500 nM after 3 hrs by mito-tracker green dye based laser confocal microscopic analysis; method in brief: as §1
HeLa [22] = assay: Induction of apoptosis in human HeLa cells assessed as reduction in caspase-3 expression at 900 nM after 24 hrs by Western blot analysis relative to control; format: functional
Method in brief: (§5)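 HeLa cells incubated 24 h with compound; whole-cell proteins run on gel electrophoresis and blotted for pro-caspase-3 and pro-caspase-9.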

HeLa [23] = assay: Induction of apoptosis in human HeLa cells assessed as reduction in caspase-9 expression at 900 nM after 24 hrs by Western blot analysis relative to control; format: functional; method in brief: as §5
HeLa [24] = assay: Cytotoxicity against human HeLa cells assessed as reduction in cell viability after 24 hrs by MTT assay
HeLa [25] = assay: Cytotoxicity against human HeLa cells assessed as cell viability at 10 uM after 24 hrs by MTT assay relative to control; format: functional; conditions: read-out: Activity
HeLa [26] = assay: Cytotoxicity against human HeLa cells assessed as cell death at 10 uM after 24 hrs by MTT assay; format: functional, cell-based

COc1cc(-c2cccc(OC)c2OC)[nH]c1/C=C/C1=[N+](C)c2ccccc2C1(C)C
pIC50 (HeLa [1]): 5.35 to 6.04
inhibition (HeLa [1]): Dose-dependent effect

COc1cc(OC)cc(-c2cc(OC)c(/C=C/C3=[N+](C)c4ccccc4C3(C)C)[nH]2)c1
pIC50 (HeLa [1]): 5.35 to 6.04
inhibition (HeLa [1]): Dose-dependent effect

COc1ccc(-c2cc(OC)c(/C=C/C3=[N+](C)c4ccccc4C3(C)C)[nH]2)cc1OC
pIC50 (HeLa [1]): 5.35 to 6.04
inhibition (HeLa [1]): Dose-dependent effect

COc1cc(-c2ccco2)[nH]c1/C=C/C1=[N+](C)c2ccccc2C1(C)C
pIC50 (HeLa [1]): 5.35 to 6.04
inhibition (HeLa [1]): Dose-dependent effect

COc1ccc2[nH]c(-c3cc(OC)c(/C=C/C4=[N+](C)c5ccccc5C4(C)C)[nH]3)cc2c1.[I-]
pIC50 (HeLa [1]): 6.04
inhibition (HeLa [1]): Dose-dependent effect
pIC50 (HEK293): 5.58
viability at 24 h, 5 µM [2]: 25%
Drug uptake [3]: Active
fold change (FC) (HeLa [4]): 3.9
fold change (FC) (HeLa [5]): 2.6
fold change (FC) (HeLa [6]): 5.7
fold change (FC) (HeLa [7]): 8.4
fold change (FC) (HeLa [8]): 2.4
fold change (FC) (HeLa [9]): 9.3
fold change (FC) (HeLa [10]): 5.6
fold change (FC) (HeLa [11]): 4.1
fold change (FC) (HeLa [12]): 22.4
Activity (HeLa [13]): 3.47%
Activity (HeLa [14]): 63.94%
Activity (HeLa [15]): 13.52%
Activity (HeLa [16]): 15%
viability at 0.9 µM (HeLa [17]): 0.3%
Activity (HeLa [18]): 0%
Activity (HeLa [19]): 98.7%
Activity (HeLa [20]): 1%
Activity (HeLa [21]): Active
fold change (FC) (HeLa [22]): 3.7
fold change (FC) (HeLa [23]): 2

COc1cc(-c2c(OC)cccc2OC)[nH]c1/C=C/C1=[N+](C)c2ccccc2C1(C)C
pIC50 (HeLa [1]): 5.35 to 6.04
inhibition (HeLa [1]): Dose-dependent effect

COc1cccc2c1C(=O)c1c(O)c3c(c(O)c1C2=O)C[C@@](O)(C(=O)CO)C[C@@H]3O[C@H]1C[C@H](N)[C@H](O)[C@H](C)O1 [DOXORUBICIN]
pIC50 (HeLa [24]): 5.70

COc1cc(-c2ccc3c(c2)OCO3)[nH]c1/C=C/C1=[N+](C)c2ccccc2C1(C)C
pIC50 (HeLa [1]): 5.35 to 6.04
inhibition (HeLa [1]): Dose-dependent effect

CC(=O)O[C@H]1C(=O)[C@@]2(C)[C@H]([C@H](OC(=O)c3ccccc3)[C@]3(O)C[C@H](OC(=O)[C@H](O)[C@@H](NC(=O)c4ccccc4)c4ccccc4)C(C)=C1C3(C)C)[C@]1(OC(C)=O)CO[C@@H]1C[C@@H]2O [PACLITAXEL]
viability at 10 µM (HeLa [25]): 68.7%

COc1cc(-c2cc3ccccc3o2)[nH]c1/C=C/C1=[N+](C)c2ccccc2C1(C)C
pIC50 (HeLa [1]): 5.35 to 6.04
inhibition (HeLa [1]): Dose-dependent effect

COc1cc(-c2ccc3ccccc3c2)[nH]c1/C=C/C1=[N+](C)c2ccccc2C1(C)C
pIC50 (HeLa [1]): 5.35 to 6.04
inhibition (HeLa [1]): Dose-dependent effect

COc1ccc(-c2cc(OC)c(/C=C/C3=[N+](C)c4ccccc4C3(C)C)[nH]2)c(OC)c1
pIC50 (HeLa [1]): 5.35 to 6.04
inhibition (HeLa [1]): Dose-dependent effect

COc1cc(-c2ccc[nH]2)[nH]c1/C=C/C1=[N+](C)c2ccccc2C1(C)C
pIC50 (HeLa [1]): 5.35 to 6.04
inhibition (HeLa [1]): Dose-dependent effect

COc1cc(-c2cc3ccccc3s2)[nH]c1/C=C/C1=[N+](C)c2ccccc2C1(C)C
pIC50 (HeLa [1]): 5.35 to 6.04
inhibition (HeLa [1]): Dose-dependent effect

COC1=CC(c2cc3ccccc3[nH]2)=N/C1=C\c1[nH]c(C)cc1C [OBATOCLAX]
viability at 10 µM (HeLa [25]): 70.3%

CCc1c2c(nc3ccc(O)cc13)-c1cc3c(c(=O)n1C2)COC(=O)[C@]3(O)CC
Activity (HeLa [26]): inactive

COc1cc(-c2cc3ccccc3[nH]2)[nH]c1/C=C/C1=[N+](C)c2ccccc2C1(C)C.[I-]
pIC50 (HeLa [1]): 6.01
inhibition (HeLa [1]): Dose-dependent effect
pIC50 (HEK293): 5.59
viability at 24 h, 5 µM [2]: 24%
Drug uptake [3]: Active
fold change (FC) (HeLa [4]): 3.6
fold change (FC) (HeLa [5]): 3.4
fold change (FC) (HeLa [6]): 8.5
fold change (FC) (HeLa [7]): 10.1
fold change (FC) (HeLa [8]): 2.1
fold change (FC) (HeLa [9]): 6.4
fold change (FC) (HeLa [10]): 4
fold change (FC) (HeLa [11]): 3.6
fold change (FC) (HeLa [12]): 16.1
Activity (HeLa [13]): 4.68%
Activity (HeLa [14]): 67.96%
Activity (HeLa [15]): 6.42%
Activity (HeLa [16]): 16.79%
viability at 0.9 µM (HeLa [17]): 0.1%
Activity (HeLa [18]): 0%
Activity (HeLa [19]): 99.5%
Activity (HeLa [20]): 0.4%
Activity (HeLa [21]): Active
fold change (FC) (HeLa [22]): 3.5
fold change (FC) (HeLa [23]): 1.9

COc1cc(-c2ccccc2)[nH]c1/C=C/C1=[N+](C)c2ccccc2C1(C)C
pIC50 (HeLa [1]): 5.35 to 6.04
inhibition (HeLa [1]): Dose-dependent effect

COc1cc(-c2cccs2)[nH]c1/C=C/C1=[N+](C)c2ccccc2C1(C)C
pIC50 (HeLa [1]): 5.35 to 6.04
inhibition (HeLa [1]): Dose-dependent effect

COc1ccc(OC)c(-c2cc(OC)c(/C=C/C3=[N+](C)c4ccccc4C3(C)C)[nH]2)c1
pIC50 (HeLa [1]): 5.35 to 6.04
inhibition (HeLa [1]): Dose-dependent effect
